Reference: publication PMC12040637 (Iranian Biomedical Journal, 2024)
Values after ≈ are worked out from the molar mass of the structure shown. Values joined by “and” are separate entries in the source; they are usually repeats but may differ in a detail not shown here. Identical values can stand only once.

Key:
Hep G2 cells [1] = experiment: MTT cytotoxic assay; format: cell-based; settings: for IC50: Homo sapiens, HepG2, 24 h, read-out: Hep G2 cells IC50
In short: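 Hep G2 cells (Pasteur Institute of Iran) seeded at 10,000 cells/well and grown 24 h at 37 °C, 5% CO2. Extract and fractions were tested at 12.5–200 μg/mL for 24 h. MTT was then added for 4 h at 37 °C, and formazan was dissolved in DMSO and read at 570 nm. IC50 came from plots of growth inhibition against concentration; mean ± SD of triplicates.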

[2] = DPPH radical scavenging activity assay; format: biochemical; settings: 30 min at 37 °C, absorbance 517 nm; mean ± SD of triplicate
In short: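 20 µL of sample (6.25–3200 μg/mL solutions) mixed with 200 µL methanolic DPPH and kept dark at 37 °C for 30 min; absorbance read at 517 nm. Blanks held sample plus MeOH; controls held MeOH plus DPPH. Percent inhibition was calculated from control and blank absorbances. Quercetin was the standard; triplicate runs.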

[3] = ABTS radical cation scavenging assay; format: biochemical; settings: absorbance 734 nm after 15 minutes; mean ± SD of triplicate
In short: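 ABTS radical cation made by mixing aqueous ABTS diammonium salt with ammonium persulfate, then kept dark at room temperature for 16 h. It was diluted with ethanol to A734 0.70 ± 0.05. 200 µL radical solution was added to 20 µL of samples at a range of concentrations, and A734 was read after 15 min. IC50 reported as mean ± SD of three replicates.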

FRAP assay = format: biochemical; settings: absorbance 593 nm; mean ± SD of triplicate
In short: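 FRAP reagent: 300 mM acetate buffer pH 3.6, 10 mM TPTZ in 40 mM HCl and 20 mM FeCl3·6H2O at 10:1:1, held dark at 37 °C for 10 min. 20 µL sample (6.25–3200 μg/mL solutions) was added to 180 µL pre-warmed reagent; controls held MeOH. Absorbance was read at 593 nm, and the FRAP value was calculated against the control; triplicate analysis.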

NO radical scavenging = format: biochemical; settings: for NO scavenging ability percentage: 200 μg/mL, mean ± SD of triplicate
In short: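 Sodium nitroprusside (50 µL, 10 mmol) and 50 µL MeOH were added to 50 µL sample and incubated at 25 °C for 150 min. Then 100 µL Griess reagent was added for 5 min at room temperature, and absorbance was read at 542 nm. Blanks held sample, nitroprusside and MeOH without Griess reagent. Inhibition ratio was calculated from sample, blank and control absorbances; triplicate.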

ORAC assay = format: biochemical; settings: Trolox equivalents
In short: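 Blank, Trolox standard or sample (20 µL) in 75 mM potassium phosphate buffer was plated in triplicate with 200 µL of 0.96 µM fluorescein and held at 37 °C for 20 min. AAPH was then added, and fluorescence decay (ex 485/em 538 nm) was recorded every 4.5 min for 2.5 h. Values were expressed as Trolox equivalents.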

Hep G2 cells [4] = experiment: CAA assay; format: cell-based; settings: Homo sapiens, HepG2, read-out: CAA IC50
In short: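 Hep G2 cells seeded at 6 × 10^4 cells/well overnight, then washed three times with PBS. Cells were incubated at 37 °C in treatment medium containing extract at various concentrations plus 25 µM DCFH-DA, then washed with PBS. AAPH was added, and fluorescence (ex 485/em 538 nm) was read every 5 min for 1 h at 37 °C. IC50 is the concentration scavenging 50% of AAPH radicals; quercetin was the standard; triplicates.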

protease = experiment: Determination of protease inhibition; format: biochemical; settings: casein 1%, 25 °C, 10 minutes
In short: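 Samples prepared at 1–300 µg/mL; 50 µL was combined with 200 µL of 50 mM phosphate buffer, then protease and 1% casein substrate were added. The mixture was incubated at 25 °C for 10 min and stopped with 10% trichloroacetic acid. After 21 min it was centrifuged at 895 ×g for 5 min, and supernatant absorbance was read at 280 nm. IC50 as mean ± SD of three replicates.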

Row | SMILES | Hep G2 cells IC50 (Hep G2 cells [1]; MTT, 24 h treatment, mean ± SD) [µg/mL] | DPPH IC50 [2] [µg/mL] | ABTS IC50 [3] [µg/mL] | FRAP IC50 (FRAP assay) [µg/mL] | NO scavenging ability percentage (NO radical scavenging) | NO scavenging ability percentage (NO radical scavenging; listed as oleanolic acid) [%] | ORAC TE (ORAC assay) [TE] | IC50 (Hep G2 cells [4]) [µg/mL] | IC50 (Hep G2 cells [1]) [µg/mL] | cytotoxic effect on the Hep G2 cell line (in words) (Hep G2 cells [1]; MTT) | Protease inhibition IC50 (protease) [µg/mL] | NO scavenging (NO radical scavenging) [µg/mL] | ORAC TE (ORAC assay; listed as rosmarinic acid) [TE] | NO scavenging ability percentage (NO radical scavenging; listed as ursolic acid) [%]
1 | N.N.[Cl][Pt][Cl] [Cisplatin, reference compound] | 12.65 ± 0.78 | – | – | – | – | – | – | – | – | – | – | – | – | –
2 | CC1(C)CC[C@]2(C(=O)O)CC[C@]3(C)C(=CC[C@@H]4[C@@]5(C)CC[C@H](O)C(C)(C)[C@@H]5CC[C@]43C)[C@@H]2C1 [Oleanolic acid] | – | >2000 | >2000 | 198.86 ± 1.49 | 48.82 ± 0.91% | 48.82 | 0.46 | > 200 | 123 ± 8.84 (≈ 270 µM) | low antiproliferative effect | 28.0 ± 0.2 | – | – | –
3 | O=c1c(O)c(-c2ccc(O)c(O)c2)oc2cc(O)cc(O)c12 [Quercetin, quercetin, reference compound] | – | 26.51 ± 0.06 | 26.35 ± 0.03 | 18.53 ± 0.12 | 89.96 ± 0.01% | – | 1.06 | 38.9 ± 0.87 (≈ 129 µM) | – | – | – | – | – | –
4 | O=C(/C=C/c1ccc(O)c(O)c1)O[C@H](Cc1ccc(O)c(O)c1)C(=O)O [Rosmarinic acid] | – | 28.39 ± 0.75 | 39.52 ± 0.72 | 31.87 ± 0.67 | 71.44 ± 0.37% and 71.44 ± 1.04% | – | 0.60 | 171 (≈ 475 µM) | 47.8 ± 5.87 (≈ 133 µM) | – | 17.0 ± 0.3 | 71.44 ± 1.04 | 0.6 | –
5 | C[C@@H]1O[C@@H](OC[C@H]2O[C@@H](Oc3c(-c4ccc(O)c(O)c4)oc4cc(O)cc(O)c4c3=O)[C@H](O)[C@@H](O)[C@@H]2O)[C@H](O)[C@H](O)[C@H]1O [Rutin, Quercetin-3-O-rutoside] | – | 33.48 ± 0.52 | 87.31 ± 0.68 | 42.62 ± 0.86 | 81.30 ± 0.37% | – | 0.83 | > 200 | 63.9 ± 0.96 (≈ 105 µM) | – | 22.4 ± 0.1 | – | – | –
6 | C[C@H]1[C@H](C)CC[C@]2(C(=O)O)CC[C@]3(C)C(=CC[C@@H]4[C@@]5(C)CC[C@H](O)C(C)(C)[C@@H]5CC[C@]43C)[C@H]12 [Ursolic acid] | – | >2000 | >2000 | 298.51 ± 1.76 | 55.52 ± 0.43% | – | 0.31 | 184 ± 9.25 (≈ 402 µM) | > 200 | – | 24.5 ± 0.1 | – | – | 55.52
